High-throughput results from PubChem BioAssay.
This is a sample that favours compounds with a hit; in the whole collection about 1.2% have one here.
ARFGAP1 inh = rat ARFGAP1 inhibition. Q62848. Arfgap1-stimulated ARF1 GTP hydrolysis, GDP FP detection. inhibition, % at 16.5 µM. hit rate 0.26% among 360,000. AID 651572;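 active = inhibition above a per-plate limit, mean inhibition of low control wells plus 3 SD, cut at about 25% in these data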;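 note: 0% = DMSO wells with enzyme and 100% = wells lacking Arfgap1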
Target sequence (Q62848 1-136 limits assumed): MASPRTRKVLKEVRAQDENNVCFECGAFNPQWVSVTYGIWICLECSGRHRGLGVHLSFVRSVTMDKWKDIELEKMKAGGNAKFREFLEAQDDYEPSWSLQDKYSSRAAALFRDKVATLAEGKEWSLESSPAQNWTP
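system = rat Arfgap1 catalytic domain, aa 1-136 | technique = FP, GDP Alexa 633 tracer displaced from anti-GDP antibody, 620/688 nm | compound = one concentration, 16.5 µM, DMSO 1.26% | medium = HEPES-based buffer, pH 7.5 | timing = compound-enzyme preincubation 20 min, reaction 120 min, detection 60 min, 25 °C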
ASAP1 inh = inhibitors of human ASAP1 ArfGAP activity | Q9ULH1 | ASAP1-stimulated ARF1 GTP hydrolysis, GDP FP detection | inhibition, % at 16.5 µM | hit rate 0.19% among 360,000; in the data active = inhibition above about 25%;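 note: 0% = vehicle with enzyme and substrate and 100% = no enzyme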
GC-A act = GC-A (human) enzyme activation | P16066 | HEK293 GC-A cells, cGMP TR-FRET, EC30 ANP; 0% at EC30 ANP, 100% saturating ANP | activation, % at 10 µM | hit rate 0.14% among 370,000 | AID 1671463; in the data active = activation above about 40%
HCV core dimer = blocks dimerization of HCV core protein | TR-FRET GST/Flag-core106 dimerization, 1536-well | inhibition, % at 5 µM | hit rate 0.33% among 300,000;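 active = inhibition above the mean of all tested compounds plus 3 SD, set per screening campaign, cut at about 45% in these data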
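Assay system: tagged HCV core106 pair (GST and Flag); medium: KF-containing HEPES buffer, pH 7.45, DTT, CHAPS, BSA; also added: Eu donor and XL665 acceptor anti-tag antibodies; dosing: 5 µM single dose; timing: compound-protein-antibody incubation 4 h at 22.5 °C; signal: TR-FRET 671 and 617 nm emission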
GC-B act = GC-B (human) receptor activation; P20594; HEK293-GC-B cells, CNP EC30, cGMP TR-FRET; 0% at EC30 CNP, 100% saturating CNP; activation, % at 10 µM; hit rate 0.11% among 370,000; AID 1920062;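 active = activation at 10 µM reaching about 35% in either raw or pattern-adjusted values, limit read from the data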
Fh CTSL1 inh = blocks F. hepatica cathepsin L1 in PFM18AAP counter-screen; recombinant F. hepatica cathepsin L1, Z-Leu-Arg-MCA fluorescence; inhibition, % at 5.96 µM; hit rate 0.49% among 300,000;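 active = inhibition above the mean of all tested compounds plus 3 SD, set per screening campaign, cut at about 17% in these data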;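 note: 0% = plate median of test compound wells and 100% = 1 µM Z-Phe-Ala-diazomethylketone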
ARFGAP1 inh conf = rat ARFGAP1 inhibition, confirmed; shares compounds with ARFGAP1 inh; ARFGAP1-stimulated ARF1 GTP hydrolysis, GDP tracer FP; inhibition, % at 16.5 µM; hit rate 30% among 890; AID 651608;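 active = average inhibition over triplicates above the hit cutoff set in the earlier primary screen, cut at about 25% in these data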;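 note: 0% = Arfgap1 plus ARF1-GTP with DMSO and 100% = wells lacking Arfgap1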
Target sequence (Q62848 whole entry, looked up): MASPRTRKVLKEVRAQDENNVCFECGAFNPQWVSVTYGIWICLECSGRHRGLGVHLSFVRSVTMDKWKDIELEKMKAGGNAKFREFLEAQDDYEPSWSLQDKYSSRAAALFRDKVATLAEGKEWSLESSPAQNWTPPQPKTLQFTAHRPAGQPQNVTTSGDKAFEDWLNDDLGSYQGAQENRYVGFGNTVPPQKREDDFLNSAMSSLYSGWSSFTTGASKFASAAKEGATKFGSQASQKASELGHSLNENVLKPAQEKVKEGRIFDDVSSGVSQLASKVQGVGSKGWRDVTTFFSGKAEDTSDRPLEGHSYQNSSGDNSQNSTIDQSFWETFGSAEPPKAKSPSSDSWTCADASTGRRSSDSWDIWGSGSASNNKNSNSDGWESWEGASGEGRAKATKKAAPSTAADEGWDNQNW
An asterisk follows results filed as active; / = not tested or not shown; + = active, no number.

SMILES	ARFGAP1 inh	ASAP1 inh	GC-A act	HCV core dimer	GC-B act	Fh CTSL1 inh	ARFGAP1 inh conf
CC(=O)Nc1cccc(-c2cc(NC=O)c3ncc(-c4ccc(C(C)=O)cc4)n3c2)c1	25*	19	10	/	5	/	19
COc1cc(CN2CCNC(=O)C2CC(=O)N(C)CCN2CCOCC2)cc(OC)c1 (stereo not given)	28*	10	1	/	5	/	-7
CC(C)(C)NC(=O)CN(C(=O)CNC(=O)c1cccs1)c1ccccc1F	-7	0	3	4	2	-1	/
CC1OC(OCC2OC(Oc3c(-c4ccc(O)cc4)oc4cc(O)cc(O)c4c3=O)C(O)C(O)C2O)C(O)C(O)C1O (stereo not given)	-17	2	3	-6	-5	5	/
COc1ccc(C(=O)Nc2ccc(N3CCCC3)cc2)cc1	25*	10	0	11	2	0	87*
O=C(CSc1nc(=O)n2ccccc2n1)N1CCC(Cc2ccccc2)CC1	14	-6	3	6	-2	-1	/
CNC(C)C#Cc1ccc2sc3cccc(OC)c3c(=O)c2c1 (stereo not given)	28*	22	0	11	0	3	6
O=C(Nc1ccccc1Br)c1c(F)cccc1Cl	-1	3	5	-3	2	3	/
Cc1nc(NCc2ccc(S(N)(=O)=O)cc2)c2c(C)c(C)sc2n1	44*	22	11	-2	8	2	32*
O=c1[nH]c2ccccc2nc1-c1c[nH]c2ccccc12	26*	4	3	-16	-6	-2	13
Cc1ccc(S(=O)(=O)NCCC(=O)Nc2cccc(S(=O)(=O)N3CCCC3)c2)cc1C	34*	-2	0	/	-3	/	2
COc1ccc(-c2cc(C(=O)Nc3cccc(S(=O)(=O)NCc4ccco4)c3)c3ccccc3n2)cc1OC	26*	19	5	18	1	6	22
Cc1ccc(NC(=O)CSc2nc3ncc(Br)cc3[nH]2)cc1C	-11	6	-7	7	-7	4	/
COC(c1ccccc1)c1nnc(CCC(=O)N(C)CCc2ccccc2)o1 (stereo not given)	5	4	1	3	1	-2	/
COc1ccc(-c2cc(NC=O)c3ncc(-c4cccc(C(=O)NCCN(C)C)c4)n3c2)cc1	27*	8	0	/	0	/	27*
COc1cc(C(=O)O/N=C2\CCCc3c2ccc(OC)c3[N+](=O)[O-])cc(OC)c1OC	25*	11	-2	8	9	-5	-7
CC(C)(C)c1ccc(CC(=O)N2CCC2(C)C(=O)NCc2ccc(Cl)cc2)cc1 (stereo not given)	-9	-8	-5	/	-4	/	/
COc1cc(/C=C(\C#N)c2ccccn2)ccc1OCC(=O)Nc1c(Cl)cccc1Cl	29*	10	-2	5	11	0	31*
CC(OC(=O)C1CCN(c2ccc(C(F)(F)F)cn2)CC1)C(=O)Nc1cccc([N+](=O)[O-])c1 (stereo not given)	27*	-4	-6	/	-10	/	9
CCOc1ccc(-c2nnn(CC(=O)NCc3ccc4c(c3)OCO4)n2)cc1	29*	-3	0	20	1	0	12
O=C1CCN(Cl)C(=O)N1Cl	26*	8	-1	/	3	/	2
O=C(O)c1ccc(Nc2cc(Cl)c3nonc3c2[N+](=O)[O-])cc1	-1	11	2	1	-1	4	/
Cc1cccc(Cn2ncc(Cl)c(Cl)c2=O)c1	-1	7	0	24	-13	2	/
CCN=C1SC(C(=O)NCCc2ccccc2)CC(=O)N1CC (stereo not given)	3	-7	4	1	5	2	/
CN(CCO)C1=NS(=O)(=O)c2cc([N+](=O)[O-])ccc21	30*	4	-4	-1	-4	1	-2
SMILES	ARFGAP1 inh	ASAP1 inh	GC-A act	HCV core dimer	GC-B act	Fh CTSL1 inh	ARFGAP1 inh conf
CC1CN(S(=O)(=O)c2cccc(C(F)(F)F)c2)C(C)N1C(=O)N1CCOCC1 (stereo not given)	-10	2	4	3	2	8	/
Cc1sc(NC(=O)CSc2nnc(COc3ccccc3)n2C)c(C#N)c1C	25*	5	-3	5	-2	-4	11
COc1ccc(NC(=O)N2CCN(C(=O)Nc3ccc(OC)cc3)CC2)cc1	16	3	0	-6	-3	-6	/
COc1ccc(Cc2nnc(SCC(=O)N3CCN(c4ccccc4)CC3)o2)cc1	-7	7	0	8	-2	-7	/
COc1ccc(NS(=O)(=O)c2ccc(C(=O)N(C)Cc3cccs3)cc2)cc1	10	11	-1	/	-1	/	/
Cc1ccc(S(=O)(=O)N2CCN(C(=O)c3ccc(-n4cncn4)c([N+](=O)[O-])c3)CC2)cc1C	-6	15	-3	5	-4	4	/
Cc1ccccc1NC1=NC2(CCCC2)N=C(N)N1	9	7	1	-7	6	-3	/
Cc1ccc2cc(CCNC(=O)C(C)(C)C)c(=O)[nH]c2c1	28*	5	0	8	3	-2	-5
COC(=O)C1=C(C)OC(N)=C(C#N)C1C1CCCCC1 (stereo not given)	26*	3	-1	-9	-1	-1	0
CCOc1ccc2nc(NC(=O)Cn3cnc4c3c(=O)n(C)c(=O)n4C)sc2c1	27*	12	1	-3	-1	8	7
O=C(CSCC(=O)N1CCOCC1)Nc1nc(-c2ccccc2)cs1	-3	10	22	0	-2	2	/
Cc1cccc(C(=O)Nc2ccc(C(=O)c3ccncc3)cc2)c1	17	7	2	/	2	/	/
Cc1ccc(-c2csc(N3CCN(c4cc5c(cc4Cl)nc(-c4ccncc4)n5CCN4CCCCC4)CC3)n2)cc1	-4	3	-1	7	-1	3	/
COc1ccc(S(=O)(=O)Nc2cccc(C(C)=O)c2)cc1Br	1	5	-5	1	-7	0	/
COc1ccc(OCc2nnc(SCC(=O)c3ccccc3)o2)cc1	32*	-11	-2	-1	-1	1	8
CC(C)(C)CC(C)(C)NC(=O)/C=C/C(=O)O	25*	-16	-1	0	4	3	-2
COc1cc(/C=N/Nc2nc3ccccc3s2)ccc1OC(=O)c1ccccc1F	25*	-1	-3	-13	-5	7	18
